Bioassay records as filed in PubChem.
Shown are actives, neighbours in structure and some others; about 3% of the full set was active somewhere.
TRPC6 inh = mouse TRPC6 channel inhibitors, primary screen, cell-based, HEK293, membrane potential dye | B-score at 10 µM | ACh-evoked depolarization; stronger effect = lower value | Short transient receptor potential channel 6 (Mus musculus), Q61143 | 1.1% of 310,000 active;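 active = B-score under library mean minus 3 SD, initial fluorescence not abnormally high, positive integrated signal ratio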;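 also: B-score derived from integrated fluorescence ratio over the kinetic read; more negative B-score means stronger inhibition of depolarization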
Target sequence (Q61143 whole entry, looked up): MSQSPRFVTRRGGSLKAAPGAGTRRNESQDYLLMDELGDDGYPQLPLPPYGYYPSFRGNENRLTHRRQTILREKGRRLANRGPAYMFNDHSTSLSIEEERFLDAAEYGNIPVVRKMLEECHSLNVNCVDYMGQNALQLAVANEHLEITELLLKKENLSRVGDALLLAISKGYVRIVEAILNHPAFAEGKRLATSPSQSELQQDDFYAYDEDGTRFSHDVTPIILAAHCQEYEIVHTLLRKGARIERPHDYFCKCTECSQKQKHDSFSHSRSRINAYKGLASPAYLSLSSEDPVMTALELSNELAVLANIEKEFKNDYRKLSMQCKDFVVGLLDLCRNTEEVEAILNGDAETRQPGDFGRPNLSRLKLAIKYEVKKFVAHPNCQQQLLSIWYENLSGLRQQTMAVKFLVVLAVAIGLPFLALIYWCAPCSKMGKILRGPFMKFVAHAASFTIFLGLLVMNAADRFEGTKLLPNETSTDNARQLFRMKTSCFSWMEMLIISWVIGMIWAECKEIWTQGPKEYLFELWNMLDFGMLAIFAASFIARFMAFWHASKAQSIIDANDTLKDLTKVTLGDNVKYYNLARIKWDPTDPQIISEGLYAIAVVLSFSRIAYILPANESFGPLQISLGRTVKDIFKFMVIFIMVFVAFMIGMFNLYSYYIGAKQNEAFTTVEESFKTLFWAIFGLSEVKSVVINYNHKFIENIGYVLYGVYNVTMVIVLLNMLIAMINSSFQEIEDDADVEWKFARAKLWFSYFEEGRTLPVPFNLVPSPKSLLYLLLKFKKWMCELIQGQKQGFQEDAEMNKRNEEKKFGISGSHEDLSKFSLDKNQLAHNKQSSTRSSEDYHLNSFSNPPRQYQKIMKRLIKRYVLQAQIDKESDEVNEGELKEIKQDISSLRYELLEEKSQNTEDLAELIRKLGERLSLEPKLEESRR
TRPC6 act = mouse TRPC6 channel activators, primary screen, cell-based, HEK293, membrane potential dye; HEK293-TRPC6 membrane potential dye fluorescence; stronger effect = higher value; 0.13% of 310,000 active; B-score at 10 µM; AID 2550, 2010;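 active = B-score of the integrated fluorescence ratio above library mean plus 3 SD, and starting fluorescence ratio within library mean plus 5 SD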;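 also: higher score means more depolarization so channel activation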
TRPC4 act = activators of mouse TRPC4 channel, primary screen, Fluo4 calcium, HEK293 TRPC4beta/mu-opioid cells; Short transient receptor potential channel 4 (Mus musculus), Q9QUQ5; Fluo4 calcium fluorescence; stronger effect = higher value; B-score at 10 µM; 0.49% of 310,000 active; AID 2237, 2010;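 active = B-score above 5 SD of library B-scores, and initial fluorescence ratio not above library mean plus 5 SD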;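 also: positive B-score marks a calcium rise read as TRPC4 activation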
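Test system: HEK293 cells stably co-expressing mouse TRPC4beta and mu-opioid receptor | Schedule: Fluo4 dye loading 45 min at room temperature, 110 s recording | Measured by: Kinetic Fluo4 calcium fluorescence, 5 s baseline at 1 Hz | Evaluation: B score of integrated ratio | Controls: Buffer (low) and maximal DAMGO (high)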
Kir21 inh = inhibitors of mouse Kir2.1 inward-rectifier potassium channel; 0.85% of 310,000 active; HEK293-Kir2.1, FluxOR thallium flux fluorescence; stronger effect = lower value; Inward rectifier potassium channel 2 (Mus musculus), P35561; B-score at 10 µM;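 active = fluorescence ratio B-score at or below minus 3 SD of library scores, with starting-brightness B-score within 2 SD, cut at about -4.2 in these data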;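 also: channel flux triggered by added potassium and thallium sulfate stimulus; B-score of peak minus minimum fluorescence over baseline after thallium stimulus; more negative B-score means stronger Kir2.1 block with less thallium influx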
TRPC4 inh = inhibitors of mouse TRPC4 channel, primary screen, Fluo4 calcium, HEK293 TRPC4beta/mu-opioid cells; DAMGO-evoked Fluo4 calcium flux; stronger effect = lower value; 0.39% of 300,000 active; Short transient receptor potential channel 4 (Mus musculus), Q9QUQ5; B-score at 10 µM;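 active = B-score over 3 SD under the library average, no early fluorescence shift, positive overall ratio signal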
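material = TRPC4beta/mu-opioid receptor HEK293 cell line | probe or stimulus = sequential submaximal and maximal DAMGO stimulation | compound dosing = one concentration per compound | measured by = Fluo4 Ca2+ flux fluorescence | evaluation = integrated fluorescence ratio relative to baseline, converted to per-well B score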
TRPC4 potent = positive allosteric modulators of TRPC4, primary screen, cell-based, mouse TRPC4beta, HEK293 mu-opioid, Fluo-4 calcium; Short transient receptor potential channel 4 (Mus musculus), Q9QUQ5; DAMGO EC20, Fluo-4 Ca2+ flux; stronger effect = higher value; B-score at 10 µM; 0.42% of 310,000 active; AID 2227, 2009;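 active = B-score of calcium response area above 5 SD of library B-scores, with initial fluorescence ratio within 5 SD of library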
TRPC4 spec 2 = second selectivity test of TRPC6 inhibitors: effect on mouse TRPC4; shares compounds with TRPC6 inh; HEK293 TRPC4/MOR, membrane potential dye fluorescence; channel activated by saturating DAMGO dose; inhibition, % at 10 µM; 42% of 920 active; AID 2776;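 active = compounds whose fluorescence signal differed from control wells by over 3 SD, either direction, in both duplicate plates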
TRPC4 spec = mouse TRPC4 modulation by TRPC6 hits, confirmation, selectivity assay for TRPC6 inhibitor project, cell-based, HEK293 TRPC4/mu-opioid, membrane potential dye | activity change, negative = inhibition, % at 10 µM | 61% of 920 active | shares compounds with TRPC6 inh | membrane potential fluorescence | AID 2777, 2010;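 active = rise or fall in signal beyond 3 SD of buffer-only wells in both replicate plates, either sign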;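 also: integrated kinetic ratio of fluorescence range over baseline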
HEK293 MPD ctr 2-1 = nonspecific membrane potential effects, parental HEK293, confirmation, counter-screen for TRPC6 inhibitor project, cell-based, second counter screen; shares compounds with TRPC6 inh; 31% of 920 active; signal change vs control, % at 10 µM; parental HEK293 membrane potential dye fluorescence; maximal acetylcholine challenge after compound addition;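 active = membrane potential signal moving either way by over 3 SD of the maximum-effect control, in both duplicate plates, meaning non-specific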
HEK293 MPD ctr-1 = membrane potential modulation in parental HEK293, confirmation, counter-screen for TRPC6 inhibitor project, cell-based. parental HEK293 membrane potential dye fluorescence. 60% of 920 active. membrane potential signal change, % at 10 µM. AID 2780, 2010. shares compounds with TRPC6 inh;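 active = membrane potential signal shifting up or down by more than 3 SD of buffer-only wells, on both duplicate plates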
HEK293 MPD ctr-2 = parental HEK293 membrane potential modulation, confirmation, counter-screen for TRPC6 modulator project, cell-based. shares compounds with TRPC6 inh. membrane potential dye fluorescence. membrane potential signal change, % at 10 µM. 51% of 2,400 active;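 active = membrane potential signal moves up or down beyond 5 SD from buffer-only wells, on both duplicate plates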
HEK293 MPD ctr 2-2 = second check of TRPC6 modulator effects in parental HEK293 cells; shares compounds with TRPC6 inh; membrane potential dye fluorescence; after compound, maximal acetylcholine stimulation; inhibition, % at 10 µM; 14% of 2,400 active;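 active = membrane potential signal drops by more than 5 SD from the mean control signal, in both duplicate plates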
TRPC4/MOR mod = TRPC4 modulation by TRPC6 hit compounds, confirmation, selectivity assay for TRPC6 modulator project, cell-based, HEK293 TRPC4/mu-opioid, membrane potential dye, mouse | shares compounds with TRPC6 inh | membrane potential fluorescence | percent change from control (negative = decrease, positive = increase), % at 10 µM | 69% of 2,400 active | AID 488927, 2010;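 active = membrane potential signal moved up or down beyond 5 SD of buffer control wells, in both duplicate plates, actives on both sides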
TRPC4 ctr inh 2 = mouse TRPC4 off-target activity of TRPC6 modulators, second screen; shares compounds with TRPC6 inh; HEK293 TRPC4/mu-opioid, membrane potential dye fluorescence; stimulated with maximal-effect DAMGO; inhibition, % at 10 µM; 55% of 2,400 active; AID 488928;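 active = drop in membrane potential signal beyond 5 SD of the control wells in both duplicate plates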;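 also: TRPC4 counter screen for TRPC6 hits run under conditions tuned for TRPC6 not TRPC4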
TRPC6 block conf = mouse TRPC6 channel inhibitors, confirmation, HEK293 cells, membrane potential dye, duplicate. shares compounds with TRPC6 inh. ACh-evoked depolarization. inhibition, % at 10 µM. 43% of 3,300 active;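 active = fluorescence ratio falls more than 5 SD below the full-stimulation control mean, in both duplicate runs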;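 also: integrated fluorescence ratio of peak minus minimum over baseline after agonist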
TRPC6 act confirm = mouse TRPC6 channel activators, confirmation, HEK293 cells, membrane potential dye, duplicate. shares compounds with TRPC6 inh. HEK293-TRPC6 membrane potential dye fluorescence, FDSS. activation, % at 10 µM. 11% of 2,800 active;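 active = ratio signal rise beyond 5 SD above unstimulated control wells' mean, seen in both duplicate runs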
A number is an active result; 0 = inactive; - = not tested or not shown.

SMILES	TRPC6 inh	TRPC6 act	TRPC4 act	Kir21 inh	TRPC4 inh	TRPC4 potent	HEK293 MPD ctr-2	HEK293 MPD ctr 2-2	TRPC4/MOR mod	TRPC4 ctr inh 2	TRPC6 block conf	TRPC6 act confirm	others
Cc1ccc(C(=O)Nc2cccc(NC(=O)c3cccs3)c2)c(C)c1	0	0	0	0	0	0	-	-	-	-	-	-
Cc1cc(N2CCN(C)CC2)nc2ccc(NC(=S)NCCC(C)C)cc12	-6.2	0	0	0	0	0	-110%	0	-27%	72%	56%	0
O=C(CCNS(=O)(=O)c1ccccc1F)N1CCN(Cc2ccccc2)CC1	0	0	0	0	0	0	-	-	-	-	-	-
O=C1CN(C(=O)/C=C/c2ccco2)c2ccccc2N1	0	0	0	0	0	0	-	-	-	-	-	-
COc1ccc(CNCc2ccc(C)cc2)c(OC)c1	0	0	0	0	0	0	-	-	-	-	-	-
CC1(C)Cc2c(cnn2-c2ccccc2)C(NC(=O)CCN2CCCCO2)C1 (stereo not drawn)	0	0	0	0	0	0	-	-	-	-	-	-
Cc1ccc(-c2[nH]c3ccccc3c2SCCN)cc1	-6.7	0	0	0	-7	0	-	-	-	-	0	0	TRPC4 spec 2=36.5%;TRPC4 spec=-11.5%;HEK293 MPD ctr 2-1=0;HEK293 MPD ctr-1=-296.5%
Cn1c(-c2ccc3c(c2)OCO3)cnc1NCc1ccc(Cl)cc1	-6.2	0	0	-11	0	0	0	0	0	76%	48%	0
Cc1csc2cc(-c3cccc([N+](=O)[O-])c3)c(-c3cccc([N+](=O)[O-])c3)c[n+]12	-6.1	0	0	0	0	0	-310%	66%	-52%	55%	69%	0
